Published values collected from several papers.
Each line is one published result; the experiments were not run side by side.
Sample: plasma

`CC(C)(C)[C@H](NC(=O)[C@H](CCONC(=N)N)NC(=O)Cc1ccc(CNC(=N)N)cc1)C(=O)N[C@@H](CCONC(=N)N)C(=O)NCc1ccc(C(=N)N)cc1` has an AUC(0-inf) of 9640 ng·h/mL (male Sprague-Dawley rat; intraperitoneal; 2.5 mg/kg).
For `[2H]C([2H])([2H])n1cc2cc(Nc3nc(=O)n(Cc4ncn(C)n4)c(=O)n3Cc3cc(F)c(F)cc3F)c(Cl)cc2n1`, the AUC(0-t) was 334000 ng·h/mL (male Sprague-Dawley rat; oral; 25 mg/kg).
The AUC(0-inf) of `CN(C)C(=O)Oc1cc(OC(=O)N(C)C)cc(-c2cc3ccc(O)cc3o2)c1` is reported as 26.2 ng·h/mL (male rat; oral; 5 mg/kg).
With `COC(=O)C(NC(=O)c1cn(CCCCCF)c2ccccc12)C(C)(C)C` (stereo not drawn) the AUC(0-t) was 17 ng·h/mL (male Sprague-Dawley rat; subcutaneous; 100 µg/kg).
For `CCCCCn1cc(C(=O)Nc2cccc3ccccc23)c2ccccc21`, the AUC(0-inf) was 5960 ng·h/mL (male Long-Evans rat; intraperitoneal; 3 mg/kg).
For `Cn1cnc(Cn2c(=O)[nH]/c(=N\c3cc4cn(C)nc4cc3Cl)n(Cc3cc(F)c(F)cc3F)c2=O)n1`, the AUC(0-t) was 81000 ng·h/mL (male Sprague-Dawley rat; intravenous; 5 mg/kg).
`O=C([O-])C(=O)[O-].[NH-][C@@H]1CCCC[C@H]1[NH-].[Pt+4]` (relative stereo) has an AUC(0-t) of 111 ng·h/mL (rat; oral; 10 mg/kg).
With `N=c1c2c(-c3ccccc3)c(-c3ccccc3)n(Cc3ccccc3)c2ncn1[C@H]1CC[C@H](O)CC1` the AUC(0-inf) was 1700 ng·h/mL (male Sprague-Dawley rat; intravenous; 2 mg/kg; single dose).
`CCC[C@@](N)(CO)CCc1ccc(OCCCCCC(C)C)cc1` has an AUC(0-t) of 1.44 µM·h (rat; oral; 10 mg/kg).
`CCCCCn1nc(C(=O)Nc2cccc3ccccc23)c2ccccc21` gave an AUC(0-inf) of 314 ng·h/mL (male Long-Evans rat; intraperitoneal; 3 mg/kg).
For `Cl.Cl.O=C(CCN1CCCCC1)c1ccc(-c2ccc(C(=O)CCN3CCCCC3)cc2)cc1`, the AUC(0-t) was 251 ng·h/mL (Sprague-Dawley rat; intravenous; 5 mg/kg).
With `[2H]C([2H])(c1cc(F)c(F)cc1F)n1c(=O)n(Cc2ncn(C)n2)c(=O)[nH]/c1=N\c1cc2cn(C)nc2cc1Cl` the AUC(0-t) was 78000 ng·h/mL (male Sprague-Dawley rat; intravenous; 5 mg/kg).
